Some results are limits rather than exact numbers.

Experiment [1] has as its target T1, Protein kinase C gamma type (Homo sapiens, UniProt P05129). Description: Inhibitory activity of 10 uM compound against protein kinase C-gamma using histone as substrate.
The target in experiment [2] is T2, Protein kinase C alpha type (Homo sapiens, UniProt P17252). In words: Inhibitory activity of 10 uM compound against protein kinase C-alpha using histone as substrate.
In experiment [3] the target is T3, Protein kinase C beta type (Homo sapiens, UniProt P05771). Description: Inhibition of protein kinase C-betaII at 10 uM.
Target sequence in this assay (P05771 2-671 limits assumed): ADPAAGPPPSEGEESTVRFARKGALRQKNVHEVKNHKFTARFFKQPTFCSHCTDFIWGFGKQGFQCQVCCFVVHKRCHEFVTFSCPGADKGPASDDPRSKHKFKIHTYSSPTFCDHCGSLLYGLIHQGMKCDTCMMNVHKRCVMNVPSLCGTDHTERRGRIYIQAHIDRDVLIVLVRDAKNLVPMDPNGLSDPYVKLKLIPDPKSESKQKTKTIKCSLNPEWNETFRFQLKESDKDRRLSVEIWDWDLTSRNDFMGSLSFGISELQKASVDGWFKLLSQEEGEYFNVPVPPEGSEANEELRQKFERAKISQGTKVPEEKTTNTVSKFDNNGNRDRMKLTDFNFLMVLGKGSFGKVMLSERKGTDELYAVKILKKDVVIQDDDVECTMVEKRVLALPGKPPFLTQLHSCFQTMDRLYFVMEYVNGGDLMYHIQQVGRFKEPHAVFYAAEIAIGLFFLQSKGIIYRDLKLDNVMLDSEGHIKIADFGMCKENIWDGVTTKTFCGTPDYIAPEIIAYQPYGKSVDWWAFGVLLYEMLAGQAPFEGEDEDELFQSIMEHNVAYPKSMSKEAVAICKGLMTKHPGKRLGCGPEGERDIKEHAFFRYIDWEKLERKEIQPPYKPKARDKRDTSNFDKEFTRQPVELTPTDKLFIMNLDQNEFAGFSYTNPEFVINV
Experiment [4] deals with T3, Protein kinase C beta type. Description: Inhibitory concentration against human protein kinase C-betaII using histone as substrate.
Target sequence in this assay (P05771 whole entry): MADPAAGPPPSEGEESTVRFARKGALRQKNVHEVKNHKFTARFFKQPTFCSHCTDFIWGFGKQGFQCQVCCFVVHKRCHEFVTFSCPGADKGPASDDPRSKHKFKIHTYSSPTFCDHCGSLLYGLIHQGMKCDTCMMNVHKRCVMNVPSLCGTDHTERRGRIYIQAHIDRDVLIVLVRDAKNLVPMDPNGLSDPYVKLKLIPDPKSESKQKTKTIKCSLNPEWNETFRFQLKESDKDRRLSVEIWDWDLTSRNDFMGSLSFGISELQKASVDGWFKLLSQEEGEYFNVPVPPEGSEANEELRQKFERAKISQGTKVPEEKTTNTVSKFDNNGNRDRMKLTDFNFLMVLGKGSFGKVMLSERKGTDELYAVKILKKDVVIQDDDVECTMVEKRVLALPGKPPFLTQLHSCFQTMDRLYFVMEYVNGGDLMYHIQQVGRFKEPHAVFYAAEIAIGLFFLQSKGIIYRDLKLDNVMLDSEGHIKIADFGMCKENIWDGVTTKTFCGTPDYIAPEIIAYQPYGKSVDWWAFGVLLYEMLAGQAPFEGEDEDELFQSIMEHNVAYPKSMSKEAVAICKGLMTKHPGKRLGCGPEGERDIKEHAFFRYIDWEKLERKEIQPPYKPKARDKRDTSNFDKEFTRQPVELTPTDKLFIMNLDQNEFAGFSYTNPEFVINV
Experiment [5] deals with T2, Protein kinase C alpha type. Description: Inhibitory concentration against protein kinase C-alpha using histone as substrate.
Experiment [6] concerns the target T1, Protein kinase C gamma type. In words: Inhibition of protein kinase C-gamma.
The target of experiment [7] is Glycogen synthase kinase-3 beta (Homo sapiens, UniProt P49841). In words: Effective concentration of compound against glycogen synthase kinase-3 in HEK293 cells. The experiment is classed as functional, cell-based. A digest of the protocol: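 HEK293 cells exposed to compound; glycogen synthase activity then measured in cell extracts as ¹⁴C-UDP glucose incorporation into glycogen. EC₅₀ averaged from triplicate determinations.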
Chain of Glycogen synthase kinase-3 beta (P49841 whole entry): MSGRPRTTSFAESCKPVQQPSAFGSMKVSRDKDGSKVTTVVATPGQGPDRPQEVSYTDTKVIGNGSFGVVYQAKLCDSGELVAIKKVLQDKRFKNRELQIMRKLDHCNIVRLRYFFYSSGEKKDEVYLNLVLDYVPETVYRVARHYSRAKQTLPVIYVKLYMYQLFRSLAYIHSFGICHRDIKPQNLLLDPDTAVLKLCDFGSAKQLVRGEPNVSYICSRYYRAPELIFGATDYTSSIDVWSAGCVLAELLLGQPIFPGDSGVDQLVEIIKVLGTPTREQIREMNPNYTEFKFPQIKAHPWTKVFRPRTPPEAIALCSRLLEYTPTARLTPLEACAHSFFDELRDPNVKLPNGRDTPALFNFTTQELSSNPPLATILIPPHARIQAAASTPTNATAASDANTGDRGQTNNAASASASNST

As a reminder, the inhibition is the drop in the measured response relative to a control, in per cent. Turning to `O=C1NC(=O)C(c2cn(CCCO)c3ncccc23)=C1c1ccccn1`, the inhibition in experiment [1], in experiment [2] and in experiment [3] was below 50% throughout.

With `O=C1NC(=O)C(c2cn(CCCO)c3ncccc23)=C1c1cccs1`, the inhibition in experiment [1], in experiment [2] and in experiment [3] was below 50% each time.

For orientation: IC50 means the point on the concentration scale where inhibition reaches its midpoint. Read a low IC50 as inhibition by little substance. Regarding `CN(C)CCCn1cc(C2=C(c3ccccc3Cl)C(=O)NC2=O)c2cccnc21`, the IC50 in experiment [4] is 1.16 µM; in experiment [5], 4 µM; in experiment [6], 3.6 µM.

On to `COc1ccccc1C1=C(c2cn(CCCO)c3ncccc23)C(=O)NC1=O`, for which the figures for the inhibition in experiment [1] and in experiment [2] were below 50% and 50%, respectively. Also, in experiment [4], half-maximal inhibition (IC50) required 1.44 µM.

Turning to `CCn1cc(C2=C(c3cn(CCCO)c4ncccc34)C(=O)NC2=O)c2cccnc21`, the inhibition in experiment [1] and in experiment [2] was below 50% in each case. In addition, it took 1.07 µM to reach half-maximal inhibition in experiment [4] (IC50).

In the case of `O=C1NC(=O)C(c2cn(CCCO)c3ncccc23)=C1c1ccccc1Cl`, the IC50 in experiment [4] was 0.73 µM; in experiment [5] it was 4.4 µM; in experiment [6] it was 5.5 µM.

On to `CN(C)CCCn1cc(C2=C(c3cccc4ccccc34)C(=O)NC2=O)c2cccnc21`, for which the IC50 in experiment [4] was found to be 0.24 µM; in experiment [5], 1.4 µM; in experiment [6], 2.8 µM.

In the case of `O=C1NC(=O)C(c2cn(CCCO)c3ncccc23)=C1c1cccc2ccccc12`, in experiment [1], the inhibition came out at 50%. For the same compound, the IC50 in experiment [4] was 0.27 µM; in experiment [5] it was 3.6 µM.

On to `O=C1NC(=O)C(c2cn(CCCO)c3ncccc23)=C1c1ccccc1C(F)(F)F`, for which the inhibition in experiment [1] and in experiment [2] was 50% in each case. This compound came in with an IC50 in experiment [4] of 1.85 µM.

In the case of `O=C1NC(=O)C(c2cn(CCCO)c3ncccc23)=C1c1ccc(F)cc1Cl`, in experiment [1], the inhibition is below 50%. Also, the IC50 came out at 2.38 µM in experiment [4] and 4.5 µM in experiment [5].

On to `COc1ccccc1C1=C(c2cn(CCCNC=O)c3ncccc23)C(=O)NC1=O`, for which the IC50 in experiment [4] is 2.73 µM; in experiment [6], 8.7 µM. In experiment [2], this compound returned an inhibition below 50%.

In the case of `COc1ccccc1C1=C(c2cn(CCCNS(N)(=O)=O)c3ncccc23)C(=O)NC1=O`, the IC50 turned out to be 0.89 µM in experiment [4] and 6 µM in experiment [6]. In experiment [2], the inhibition was below 50%.

One may read the EC50 as the concentration that produces a half-maximal response. Read a high EC50 as a less potent agent. The compound `[Cl-].[Li+]` [CHLOROLITHIUM] had an EC50 in experiment [7] above 3000 µM.

For the compound `COc1ccccc1C1=C(c2cn(CCCN)c3ncccc23)C(=O)NC1=O`, the inhibition is below 50% in experiment [1] and 50% in experiment [2]. For the same compound, half-maximal inhibition in experiment [4] (IC50) was put at 1.1 µM.

`COc1ccccc1C1=C(c2cn(CCCNS(C)(=O)=O)c3ncccc23)C(=O)NC1=O`: the IC50 is 1.88 µM in experiment [4], 4.7 µM in experiment [5] and 8.6 µM in experiment [6].

The values above are taken from ChEMBL document CHEMBL1146654, “3-(7-Azaindolyl)-4-arylmaleimides as potent, selective inhibitors of glycogen synthase kinase-3” (Bioorg Med Chem Lett, 2004).
